Blank lines part the entries; values can stand above or below the compound they belong to. The source made the active and inactive calls. The rule behind the calls is not given here.
Legend:
[1] = Inhibition of FAM-Bim peptide binding to human Hsp70 NBD (1 to 383) measured after 30 mins by fluorescence polarization assay
Outline: (§1)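 Fluorescence polarization competition. Serial dilutions of compound added to protein–probe mixture in buffer containing 0.02% sodium azide, incubated 30 min, then polarization read. Control values subtracted. IC50 from the competitive inhibition curve of polarization versus compound concentration.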

[2] = target: Apoptosis regulator Bcl-2 (Homo sapiens, UniProt P10415); assay: Inhibition of FAM-Bim peptide binding to human Bcl-2 (2 to 206) measured after 30 mins by fluorescence polarization assay; outline: as §1
Apoptosis regulator Bcl-2, sequence (P10415 whole entry): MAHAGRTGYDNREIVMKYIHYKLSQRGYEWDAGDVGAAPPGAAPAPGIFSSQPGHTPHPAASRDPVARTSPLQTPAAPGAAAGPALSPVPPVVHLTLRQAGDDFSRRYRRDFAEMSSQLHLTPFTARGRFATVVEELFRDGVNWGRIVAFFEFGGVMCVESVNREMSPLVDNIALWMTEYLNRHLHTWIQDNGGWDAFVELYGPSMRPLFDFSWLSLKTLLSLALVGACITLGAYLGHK

[3] = Binding affinity to human Hsp70 NBD (1 to 383) assessed as dissociation constant measured by isothermal titration calorimetry assay
Outline: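 ITC: binding isotherms integrated to give enthalpy change against ligand molar ratio, fitted with a one-set-of-sites model. Kd taken from the slope of the central linear part of the fractional saturation curve. Three independent experiments.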

Homo sapiens = species on record: Homo sapiens; assay: Inhibition of BimBH3-stimulated human HSP70 ATPase activity
BV-173 [4] = assay: Competitive binding affinity to HSP70 in human BV-173 cell lysate by pull-down/Western blot analysis; format: subcellular
Outline: (§2)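 BV173 cell lysate incubated with biotin-clickable affinity probe, with or without competitor. Probe-bound proteins pulled down on streptavidin/avidin agarose after click reaction. Beads washed with 0.1% SDS and PBS, boiled 15 min in SDS loading buffer. Hsp70, Hsc70 and Mortalin detected by Western blot.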

BV-173 [5] = assay: Induction of apoptosis in human BV-173 cells by AnnexinV-FITC/PI staining based flow cytometric analysis; format: functional, cell-based
Outline: (§3)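 Cells treated with inhibitor for 48 h (DMSO stocks diluted in medium), washed in PBS with 1% bovine calf serum, stained with FITC–Annexin V (1:40) for 10 min in the dark at room temperature, and analysed by flow cytometry. EC50 is the concentration giving 50% apoptosis. Culture conditions: BV173 and KCL22 in RPMI 1640, HEK293 in DMEM, BaF3 in RPMI 1640 with 10 ng/ml mouse IL-3, all with 10% FBS at 37 °C, 5% CO2.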

KCL-22 [6] = assay: Induction of apoptosis in human KCL-22 cells by AnnexinV-FITC/PI staining based flow cytometric analysis; format: functional, cell-based; outline: as §3
HEK293 = assay: Induction of apoptosis in human HEK293 cells by AnnexinV-FITC/PI staining based flow cytometric analysis; format: cell-based; outline: as §3
BaF3 = assay: Induction of apoptosis in mouse BaF3 cells by AnnexinV-FITC/PI staining based flow cytometric analysis; format: cell-based; outline: as §3
BV-173 [7] = assay: Inhibition of Hsp70/Bim protein protein interaction in human BV-173 cells assessed as decrease in Akt phosphorylation at 3 uM by Western blot analysis; format: cell-based
Outline: (§4)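 BV173 and KCL22 cells treated at 3 µM, with DMSO as vehicle. Lysed in RIPA with protease/phosphatase inhibitor for 30 min on ice and protein measured by BCA. 150–250 µg resolved by SDS-PAGE and blotted for AKT, pAKT, Raf-1 and pRaf-1, with β-actin loading control.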

BV-173 [8] = assay: Inhibition of Hsp70/Bim protein protein interaction in human BV-173 cells assessed as decrease in Raf-1 phosphorylation at 3 uM by Western blot analysis; format: cell-based; outline: as §4
KCL-22 [9] = assay: Inhibition of Hsp70/Bim protein protein interaction in human KCL-22 cells assessed as decrease in Akt phosphorylation at 3 uM by Western blot analysis; format: cell-based; outline: as §4
KCL-22 [10] = assay: Inhibition of Hsp70/Bim protein protein interaction in human KCL-22 cells assessed as decrease in Raf-1 phosphorylation at 3 uM by Western blot analysis; format: cell-based; outline: as §4
BV-173 [11] = assay: Inhibition of Hsp70/Bim protein protein interaction in human BV-173 cells assessed as decrease in Akt expression at 3 uM by Western blot analysis; format: cell-based; outline: as §4
BV-173 [12] = assay: Inhibition of Hsp70/Bim protein protein interaction in human BV-173 cells assessed as decrease in Raf-1 expression at 3 uM by Western blot analysis; format: cell-based; outline: as §4
KCL-22 [13] = assay: Inhibition of Hsp70/Bim protein protein interaction in human KCL-22 cells assessed as decrease in Akt expression at 3 uM by Western blot analysis; format: cell-based; outline: as §4
KCL-22 [14] = assay: Inhibition of Hsp70/Bim protein protein interaction in human KCL-22 cells assessed as decrease in Raf-1 expression at 3 uM by Western blot analysis; format: cell-based; outline: as §4
[15] = target: Stress-70 protein, mitochondrial (Homo sapiens) (UniProt P38646); assay: Competitive binding affinity to Mortalin in human BV-173 cell lysate up to 10 uM by pull-down/Western blot analysis; format: subcellular; settings: dose microM <=10; outline: as §2
Stress-70 protein, mitochondrial (Homo sapiens), sequence (P38646 whole entry): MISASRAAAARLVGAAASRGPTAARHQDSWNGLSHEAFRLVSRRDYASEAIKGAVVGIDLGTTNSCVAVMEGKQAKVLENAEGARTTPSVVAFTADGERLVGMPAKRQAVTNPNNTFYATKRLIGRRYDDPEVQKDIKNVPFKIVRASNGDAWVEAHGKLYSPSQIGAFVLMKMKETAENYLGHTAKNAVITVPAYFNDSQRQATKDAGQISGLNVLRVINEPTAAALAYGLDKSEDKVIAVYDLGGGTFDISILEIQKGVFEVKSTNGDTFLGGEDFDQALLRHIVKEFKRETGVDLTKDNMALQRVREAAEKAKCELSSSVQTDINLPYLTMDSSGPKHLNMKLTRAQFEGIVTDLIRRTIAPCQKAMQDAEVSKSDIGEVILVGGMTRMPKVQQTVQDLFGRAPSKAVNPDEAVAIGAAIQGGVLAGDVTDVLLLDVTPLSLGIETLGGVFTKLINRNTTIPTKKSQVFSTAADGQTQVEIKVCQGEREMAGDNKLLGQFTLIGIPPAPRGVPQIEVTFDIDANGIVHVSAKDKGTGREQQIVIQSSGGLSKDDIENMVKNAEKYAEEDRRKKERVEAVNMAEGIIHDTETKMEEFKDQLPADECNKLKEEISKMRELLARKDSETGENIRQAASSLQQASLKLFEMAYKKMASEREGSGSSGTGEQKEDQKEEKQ

[16] = target: Heat shock cognate 71 kDa protein (Homo sapiens) (UniProt P11142); assay: Competitive binding affinity to Hsc70 in human BV-173 cell lysate up to 10 uM by pull-down/Western blot analysis; format: subcellular; settings: dose microM <=10; outline: as §2
Heat shock cognate 71 kDa protein (Homo sapiens), sequence (P11142 2-646 limits assumed): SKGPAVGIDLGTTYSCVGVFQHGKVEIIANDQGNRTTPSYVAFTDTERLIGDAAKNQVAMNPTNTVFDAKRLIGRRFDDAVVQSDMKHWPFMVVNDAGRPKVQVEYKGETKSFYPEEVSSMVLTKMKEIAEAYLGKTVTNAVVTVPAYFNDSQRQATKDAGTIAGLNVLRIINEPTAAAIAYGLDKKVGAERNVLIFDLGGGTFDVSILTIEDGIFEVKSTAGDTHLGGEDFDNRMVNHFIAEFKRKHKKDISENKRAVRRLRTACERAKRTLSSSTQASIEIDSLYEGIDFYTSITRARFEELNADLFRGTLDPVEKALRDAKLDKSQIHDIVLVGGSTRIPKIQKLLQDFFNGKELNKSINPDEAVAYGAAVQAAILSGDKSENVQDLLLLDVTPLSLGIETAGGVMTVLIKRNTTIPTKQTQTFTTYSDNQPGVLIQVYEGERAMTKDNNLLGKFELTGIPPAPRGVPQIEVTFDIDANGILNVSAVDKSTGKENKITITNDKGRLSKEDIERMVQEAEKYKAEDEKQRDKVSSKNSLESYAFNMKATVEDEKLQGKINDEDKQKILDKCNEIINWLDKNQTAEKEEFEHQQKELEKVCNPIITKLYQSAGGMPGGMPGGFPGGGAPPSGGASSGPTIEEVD

BV-173 [17] = assay: Inhibition of Hsp70/Bim protein protein interaction in human BV-173 cell lysate at 1 to 5 uM by co-IP/Western blot analysis; format: subcellular; settings: dose 1-5 µM
Outline: (§5)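 BV173 cells treated at 0, 1, 3 and 5 µM. Immunoprecipitated with sepharose beads for 2 h at 4 °C. Hsp70, Bim and Bag3 probed by Western blot with β-actin as loading control.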

BV-173 [18] = assay: Inhibition of Hsp70/Bag3 protein protein interaction in human BV-173 cell lysate at 1 to 5 uM by co-IP/Western blot analysis; format: subcellular; settings: dose 1-5 µM; outline: as §5
BV-173 [19] = assay: Induction of apoptosis in human BV-173 cells transfected with Hsp70 shRNA at 3 uM by AnnexinV staining method; format: functional, cell-based
Outline: (§6)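 Stable clones of BV173 carrying non-silencing, Hsp70 or Bim shRNA, treated at 3 µM for 48 h. Apoptosis scored by Annexin V-FITC staining and flow cytometry. n = 3 independent samples, mean ± s.e.m.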

BV-173 [20] = assay: Induction of apoptosis in human BV-173 cells transfected with Bim shRNA at 3 uM by AnnexinV staining method; format: functional, cell-based; outline: as §6
BV-173 [21] = assay: Induction of apoptosis in human BV-173 cells transfected with Hsp70 shRNA assessed as cleaved PARP at 3 uM by Western blot analysis; format: functional, cell-based
Outline: (§7)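 Stable non-silencing, Hsp70 or Bim shRNA BV173 clones treated at 3 µM. Lysed in RIPA with protease/phosphatase inhibitors, 150–250 µg protein resolved by SDS-PAGE, and PARP cleavage detected by immunoblot. n = 3 independent samples.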

BV-173 [22] = assay: Induction of apoptosis in human BV-173 cells transfected with Bim shRNA assessed as cleaved PARP at 3 uM by Western blot analysis; format: functional, cell-based; outline: as §7

Compound: CC1(C)CCC(CN2CCN(c3ccc(C(=O)NS(=O)(=O)c4ccc(NCC5CCOCC5)c([N+](=O)[O-])c4)c(Oc4cnc5[nH]ccc5c4)c3)CC2)=C(c2ccc(Cl)cc2)C1 [VENETOCLAX]
IC50 [1]: > 20 µM

Compound: N#CC1=C(C#N)c2ccc(Sc3ccccc3)c3cccc(c23)C1=O
IC50 [1]: 7.7 µM
IC50 [2]: 1.8 µM

Compound: N#CC1=C(NCC2CCCCC2)c2ccc(SC3CCCCC3)c3cccc(c23)C1=O
IC50 [1]: 8.4 µM
IC50 [2]: 4.8 µM

Compound: CC(C)c1ccc(Sc2ccc3c4c(cccc24)C(=O)C(C#N)=C3C#N)cc1
IC50 [1]: 4.4 µM
IC50 [2]: 2.8 µM

Compound: N#CC1=C(C#N)c2ccc(NC3CCCCC3)c3cccc(c23)C1=O
IC50 [1]: > 20 µM
IC50 [2]: > 20 µM

Compound: N#CC1=C(NCc2ccccc2)c2ccc(SC3CCCCC3)c3cccc(c23)C1=O
IC50 [1]: 10.5 µM
IC50 [2]: 5.2 µM

Compound: CCCCNC1=C(C#N)C(=O)c2cccc3c(SC4CCCCC4)ccc1c23
IC50 [1]: 13.2 µM
IC50 [2]: 16 µM

Compound: COc1ccc(Sc2ccc3c4c(cccc24)C(=O)C(C#N)=C3C#N)cc1
IC50 [1]: 4.5 µM
IC50 [2]: 6.1 µM

Compound: N#CC1=C(C#N)c2ccc(NCCO)c3cccc(c23)C1=O
IC50 [1]: 15.2 µM
IC50 [2]: > 20 µM

Compound: N#CC1=C(C#N)c2ccc(NCc3ccccc3)c3cccc(c23)C1=O
IC50 [1]: 18.5 µM
IC50 [2]: 14.8 µM

Compound: N#CC1=C(C#N)c2ccc(N3CCSCC3)c3cccc(c23)C1=O
IC50 [1]: > 20 µM
IC50 [2]: 0.8 µM

These reach a lower IC50 [1]. Values come first.

IC50 [1]: 3.2 µM
IC50 [2]: 8.4 µM
Compound: N#CC1=C(C#N)c2ccc(SC3CCCC3)c3cccc(c23)C1=O

IC50 [1]: 2.5 µM
IC50 [2]: 0.7 µM
Compound: N#CC1=C(C#N)c2ccc(Sc3ccc(Br)cc3)c3cccc(c23)C1=O

IC50 [1]: 1.7 µM
IC50 [2]: 8.6 µM
Compound: N#CC1=C(C#N)c2ccc(SC3CCCCC3)c3cccc(c23)C1=O

IC50 [1]: 1 µM
IC50 [2]: 13.5 µM
Compound: N#CC1=C(NCCC(N)=O)c2ccc(SC3CCCCC3)c3cccc(c23)C1=O

IC50 [1]: 0.81 µM
IC50 [2]: 9.6 µM
Compound: N#CC1=C(NCCO)c2ccc(SC3CCCCC3)c3cccc(c23)C1=O

IC50 [1]: 0.45 µM
IC50 [2]: 18.7 µM
Kd [3]: 0.96 µM
inhibition (Homo sapiens): Active
Activity (BV-173 [4]): Dose-Dependent Effect
EC50 (BV-173 [5]): 1.4 µM
EC50 (KCL-22 [6]): 2.6 µM
EC50 (BaF3): > 15 µM
Activity [16]: Active
inhibition (BV-173 [17]): Active
inhibition (BV-173 [18]): inactive
Compound: N#CC1=C(NCCN2CCOCC2)c2ccc(SC3CCCCC3)c3cccc(c23)C1=O
EC50 (HEK293): > 15 µM
inhibition (BV-173 [7]): Active
inhibition (BV-173 [8]): Active
inhibition (KCL-22 [9]): Active
inhibition (KCL-22 [10]): Active
inhibition (BV-173 [11]): Active
inhibition (BV-173 [12]): Active
inhibition (KCL-22 [13]): Active
inhibition (KCL-22 [14]): Active
Activity [15]: Active
Activity (BV-173 [19]): Active
Activity (BV-173 [20]): Active
Activity (BV-173 [21]): Active
Activity (BV-173 [22]): Active
